From the RNAGym collection of RNA variant scans (doi:10.1126/science.aae0568)
This sample holds only a part of the variants without activity.

B1: tRNA (parent)
chain: GUUCCGUUGGCGUAAUGGUAACGCGUCUCCCUCCUAAGGAGAAGACUGCGGGUUCGAGUCCCGUACGGAACG

Variants of: B1
Assay: yeast fitness relative to wild type (ratio to wild type); higher = fitter; tRNA-Arg(CCU), competitive growth, 37 C, YPD
Method in brief: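 Amplicons of the tRNA-Arg(CCU) gene were sequenced, 100-nucleotide paired-end, from the start population and from each end population of a pooled yeast competition. The competition, in six parallel replicates, lasted 24 hours in YPD at 37°C. Fitness relative to wild type was calculated from changes in genotype frequencies. Genotypes had to have ≥ 100 starting reads, and estimates < 0.5 were set to 0.5.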

Variant	yeast fitness
U3G C30G A70C	0.628
U3C C31U A57G	0.778
U3G C66U	0.699
U3C A45U G51C	0.574
U3G A45G A69U	0.763
U3C A15C A65C	≤ 0.5
U3C G10U U26C A42U	≤ 0.5
C4A A14C U19A	≤ 0.5
U3G G18A A65U	0.548
C4A A45C G52A G67U	0.577
C4A C5U G39C A42C	≤ 0.5
U3C G25U U59C A69C	0.531
U3C G23A C27G C33A	≤ 0.5
U3C A14C	0.703
U3G C5G G10A C30G C31G C49A C60U G67A	≤ 0.5
C4A C22A C55U	≤ 0.5
U3C C5G A40G	≤ 0.5
U3G C4A A40U C66A A69C	≤ 0.5
U3G A20C A21G C61A	≤ 0.5
U3C G38A A45C	≤ 0.5
U3C U13A C31U G41A A57C A70U	≤ 0.5

Variant	yeast fitness
U3A U19C	0.875
U3G C24A C34A C46G	0.581
U3G C5A C34A	≤ 0.5
C4A A21U	0.676
U3G C5G A20C C61U	≤ 0.5
C4A A20C C27U	0.636
U3C A14C G44C G50C U54C C55A	≤ 0.5
U3G C4U C30U C33G C55U G68U	≤ 0.5
U3C C5U U7G C22U C27G G58A	≤ 0.5
U3C U13A	0.983
U3C U13G	1.04
C4A C5U C34U U64G	0.576
U3C A20G U47C	0.686
U3C G25A A65C	0.732
U3C G6C A14U A20G G25A G38A U47A C60G A70G	≤ 0.5
U3A U16A C22U A36C G38U G48C	≤ 0.5
U3C C27U G50A	0.648
U3G U8A C24A G56C	≤ 0.5
U3C A14U A37U	≤ 0.5
U3G C49G G56A	≤ 0.5
U3G C30G A40C C46U	0.57

Variant	yeast fitness
C4A C11U U32A G38C C55U G58A G67A	≤ 0.5
U3A U19A C24U	0.74
U3G C4G A70C	≤ 0.5
U3C C49A	0.599
U3C C4G G23C	≤ 0.5
C4A A14G C24U U32G A43G A65U	≤ 0.5
U3C C27G A45C	≤ 0.5
U3C G25C C33G C61G	≤ 0.5
U3C G9A A69U	0.882
U3C C4G C66G	≤ 0.5
U3G A15G C34A A70G	0.555
U3G A14G	0.907
U3G U28A C33U A36G C66A	≤ 0.5
U3G G51A C66U	≤ 0.5
U3C C4U C27U C30A G41C C49A C55G C61A	≤ 0.5
U3C C61U G67A	0.567
U3C G9A C61U	0.827
U3G G41C G51C A57G	≤ 0.5
C4A C11G U13G G25A C62U G63A	≤ 0.5
C4A A20U A43U A57C	≤ 0.5
C4A A14U C34G A65U	≤ 0.5

Variant	yeast fitness
U3G G51A	0.701
U3C C11U U19A A43U U59A G63A	≤ 0.5
U3C U8C U13C	0.548
C4A A36C A57G A65U	≤ 0.5
U3C G23C C30A G38C	≤ 0.5
U3C C55U A65G	0.514
U3C G18A U53A U54G G67U	≤ 0.5
U3C U8A U19A U54G	≤ 0.5
U3A U47G G67A A69U	≤ 0.5
U3C A45C C49U	0.712
U3C A14U A15C C31G A43U	≤ 0.5
U3C C34G A40C A43U	≤ 0.5
U3G C24A C30U	≤ 0.5
U3C A43C	1.04
C4A A14G A36U A57U	0.953
U3C C24G C31U C55A	≤ 0.5
C4A A14G U26A	≤ 0.5
C4A A20C A42U C66U	≤ 0.5
U3C C5U	0.836
U3C A20C A45C C49U	≤ 0.5
U3C G12A C24A A36U C61U G67U	0.55
